# Experiments:
# UniProt Q8VGX8 = molecular target: T1, UniProt Q8VGX8; conditions: stereoisomer not certain
# T1 sequence (whole entry): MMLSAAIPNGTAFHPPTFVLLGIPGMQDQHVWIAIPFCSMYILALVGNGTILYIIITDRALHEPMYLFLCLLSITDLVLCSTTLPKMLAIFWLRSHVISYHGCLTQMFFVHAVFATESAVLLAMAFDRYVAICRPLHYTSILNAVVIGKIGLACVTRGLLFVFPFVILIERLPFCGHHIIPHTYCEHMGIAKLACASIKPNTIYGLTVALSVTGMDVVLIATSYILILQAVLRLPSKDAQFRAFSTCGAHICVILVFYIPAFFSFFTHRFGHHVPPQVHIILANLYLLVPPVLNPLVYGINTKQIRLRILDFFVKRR
# How it was run: (§1)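 Transient luciferase assays in mammalian cell lines were common, though methods varied by source. The values come from published papers and their supplementary material, with extra details from the original authors when needed. Responsive refers to a measured signal the original authors judged statistically different from baseline, and non-responsive (inactive) to the remainder.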
# UniProt Q8VH18 = conditions: stereoisomer not certain
# Sequence of UniProt Q8VH18 (Q8VH18 as listed by the source): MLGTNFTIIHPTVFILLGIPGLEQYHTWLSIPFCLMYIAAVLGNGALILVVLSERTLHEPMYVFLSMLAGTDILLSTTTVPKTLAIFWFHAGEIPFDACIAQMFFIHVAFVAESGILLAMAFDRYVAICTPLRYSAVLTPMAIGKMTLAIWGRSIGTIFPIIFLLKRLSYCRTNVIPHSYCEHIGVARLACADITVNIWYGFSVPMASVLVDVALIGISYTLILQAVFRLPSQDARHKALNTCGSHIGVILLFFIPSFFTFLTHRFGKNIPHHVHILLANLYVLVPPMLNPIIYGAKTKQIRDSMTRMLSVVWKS
# How it was run: as §1
# 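Note: active if original authors judged signal statistically different from baseline.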
smiles,measurement,setting,value
O=C(O)CCCCCCCBr,odorant receptor agonist call,UniProt Q8VGX8,active
same,odorant receptor agonist call,UniProt Q8VH18,active

# From the M2OR odorant receptor database
